According to ChEMBL document CHEMBL2321682, “Synthesis and Anti-inflammatory Evaluation of Novel Benzimidazole and Imidazopyridine Derivatives” (ACS Med Chem Lett, 2013):

Assays:
[1] = system: RAW264.7; experiment: Inhibition of LPS-induced TNF-alpha secretion in mouse RAW264.7 cells at 10 uM pretreated for 2 hrs prior to LPS addition measured after 22 hrs by ELISA; assay type: functional
Summary of the method: (§1)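 RAW 264.7 macrophages seeded at 4.0 × 10^5/plate overnight (37 °C, 5% CO2), pretreated 2 h with 10 μM compound (omeprazole as comparator), then LPS 0.5 μg/mL for 22 h. TNF-α and IL-6 in medium measured by ELISA, normalized to total cellular protein.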

[2] = Cytotoxicity against human HL7702 cells assessed as inhibition of cell viability at 20 uM after 24 to 72 hrs by MTT assay; assay type: cell-based; conditions: l02, 20 µM
Summary of the method: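 Human normal liver HL-7702 cells exposed to 20 μM compound for 24, 48 and 72 h; viability read by MTT.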

[3] = system: RAW264.7; experiment: Inhibition of LPS-induced IL-6 secretion in mouse RAW264.7 cells pretreated for 2 hrs prior to LPS addition measured after 22 hrs by ELISA; assay type: functional, cell-based
Summary of the method: (§2)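 Dose–response for IC50. RAW264.7 cells were seeded at 1.2 × 10^6/plate overnight at 37 °C, 5% CO2. They were pretreated 2 h with 1.0, 5.0 or 10 μM compound, then given LPS 0.5 μg/mL for 22 h. Medium TNF-α or IL-6 was quantified by ELISA and normalized to total protein.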

[4] = system: RAW264.7; experiment: Inhibition of LPS-induced IL-6 secretion in mouse RAW264.7 cells at 10 uM pretreated for 2 hrs prior to LPS addition measured after 22 hrs by ELISA; assay type: functional; summary of the method: as §1
[5] = system: RAW264.7; experiment: Inhibition of LPS-induced TNF-alpha secretion in mouse RAW264.7 cells pretreated for 2 hrs prior to LPS addition measured after 22 hrs by ELISA; assay type: functional, cell-based; summary of the method: as §2
[6] = system: Mus musculus; experiment: Antiinflammatory activity against LPS-induced C57BL/6 mouse sepsis model assessed as increase in survival rate at 15 mg/kg, iv administered 15 mins after LPS injection measured for 7 days; assay type: functional
Summary of the method: (§3)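 Mice received LPS 20 mg/kg iv. Test agent was given iv as its HCl salt at 15 mg/kg, either 15 min after LPS (line 1, therapeutic) or 15 min before LPS (line 2, preventive). Survival and body weight were recorded daily for 7 days. Data pool two experiments, n = 12 per group, compared with the LPS-alone group.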

[7] = system: Mus musculus; experiment: Antiinflammatory activity against LPS-induced C57BL/6 mouse sepsis model assessed as increase in survival rate at 15 mg/kg, iv administered 15 mins prior to LPS injection measured for 7 days; assay type: functional; summary of the method: as §3

CCCn1c(-c2cn(C)c3ccccc23)nc2ccc(N3CCN(C)CC3)nc21
inhibition at 10 µM [1]: 50%

CCCn1c(-c2cn(C)c3ccccc23)nc2ccc(N3CCOCC3)nc21
inhibition at 10 µM [1]: 50%

CCCn1c(-c2ccccc2F)nc2ccc(N3CCN(C)CC3)nc21
inhibition at 10 µM [1]: 50%

Cc1ccc(-c2nc3ccc(N4CCN(C)CC4)nc3[nH]2)s1
inhibition at 10 µM [1]: 50%

CCCn1c(-c2c[nH]c3ccc(Br)cc23)nc2ccc(N3CCN(C)CC3)nc21
Activity [2]: Toxic
inhibition at 10 µM [1]: 50%
IC50 [3]: 1210 nM
inhibition [3]: Dose-dependent effect
inhibition at 10 µM [4]: > 50%
IC50 [5]: 1.99 µM
inhibition [5]: Dose-dependent effect

CCCn1c(-c2ccc(OCCCN(C)C)cc2)nc2ccc(N3CCN(C)CC3)nc21
Activity [2]: Non-toxic
inhibition at 10 µM [1]: 50%
IC50 [3]: 3280 nM
inhibition [3]: Dose-dependent effect
inhibition at 10 µM [4]: > 50%
IC50 [5]: 12.4 µM
inhibition [5]: Dose-dependent effect

CCN(CC)CCn1c(-c2ccccc2OC)nc2cc(Cl)ccc21
inhibition at 10 µM [1]: 50%

CCCn1c(-c2c[nH]c3ncccc23)nc2ccc(N3CCN(C)CC3)nc21.Cl
Activity [6]: 50%
Activity [7]: 50%

CN1CCN(c2ccc3nc(-c4c[nH]c5ccccc45)[nH]c3n2)CC1
inhibition at 10 µM [1]: 50%

CCCn1c(-c2ccccc2Br)nc2ccc(N3CCN(C)CC3)nc21
inhibition at 10 µM [1]: 50%

COc1ccccc1-c1nc2ccc(N3CCN(C)CC3)nc2[nH]1
inhibition at 10 µM [1]: 50%

CCCn1c(-c2ccccc2OC)nc2ccc(N3CCN(C)CC3)nc21
inhibition at 10 µM [1]: 50%

CCCn1c(-c2c[nH]c3ccccc23)nc2ccc(N3CCN(C)CC3)nc21
inhibition at 10 µM [1]: 64.8%
IC50 [3]: 4300 nM
inhibition [3]: Dose-dependent effect
inhibition at 10 µM [4]: 81.4%
IC50 [5]: 14.2 µM
inhibition [5]: Dose-dependent effect

CCCn1c(-c2ccc(C)s2)nc2ccc(N3CCN(C)CC3)nc21
inhibition at 10 µM [1]: 50%
IC50 [3]: 2810 nM
inhibition [3]: Dose-dependent effect
inhibition at 10 µM [4]: > 50%
IC50 [5]: 7.25 µM
inhibition [5]: Dose-dependent effect

CCCn1c(-c2c[nH]c3ncccc23)nc2ccc(N3CCN(C)CC3)nc21 [listing 1 of 2 here]
inhibition [3]: Dose-dependent effect
inhibition [5]: Dose-dependent effect

CCCn1c(-c2ccc(C)s2)nc2ccc(N3CCOCC3)nc21
inhibition at 10 µM [1]: 50%

CCCn1c(-c2c[nH]c3ncccc23)nc2ccc(N3CCN(C)CC3)nc21 [listing 2 of 2 here]
Activity [2]: Non-toxic
inhibition at 10 µM [1]: 50%
IC50 [3]: 1620 nM
inhibition at 10 µM [4]: > 50%
IC50 [5]: 4.79 µM
